Experimental data: ChEMBL document CHEMBL1122075, “Absolute stereochemistry and dopaminergic activity of enantiomers of 2,3,4,5-tetrahydro-7,8-dihydroxy-1-phenyl-1H-3-benzazepine” (J Med Chem, 1982)

What was measured:
[1] = biological target: Adenylate cyclase; test: Tested for ability to stimulate dopamine sensitive adenylate cyclase in rat caudate homogenate
Procedure, shortened: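 Rat striatal homogenates; dopamine-sensitive adenylate cyclase stimulation read as cyclic AMP production. EC50 is the molar concentration giving half-maximal stimulation of cAMP production over the concentration range tested.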

[2] = species on record: Canis familiaris; test: Compound was tested for its renal vasodilator activity in dogs.; format: functional; conditions: Canis lupus familiaris
Procedure, shortened: (§1)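 Dogs anesthetized and surgically prepared for electromagnetic renal blood flow measurement, with carotid arterial pressure recorded. Drug infused into an antecubital vein at progressively increasing (generally threefold) concentrations to give cumulative dose-response data. RVR = mean arterial pressure / mean renal blood flow. ED15 is the average maximum cumulative dose lowering RVR by 15%.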

[3] = species on record: Canis familiaris; test: Renal vascular resistance (RVR) in dog was determined; format: functional, Canis lupus familiaris; procedure, shortened: as §1
[4] = species on record: Rattus norvegicus; test: Compound was tested for maximum response, the percent of cyclic AMP induced by 5 x 10 E-5 M dopamine
[5] = species on record: Rattus norvegicus; test: Ability to induce contralateral rotations in rats having lesions in the substantia nigra.; format: functional
Procedure, shortened: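 Rotation counts in rats carrying unilateral left substantia nigra lesions. RD500 is the dose calculated to give 500 body rotations over a 2-h test period.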

[6] = species on record: Rattus norvegicus; test: Compound was tested for maximum response, the percent of cyclic AMP induced by 1 x 10 E-4 M dopamine; format: functional
[7] = species on record: Canis familiaris; test: Percent av maximum in dog was determined; Expressed as av max (%); format: functional, Canis lupus familiaris
[8] = species on record: Canis familiaris; test: Renal vascular resistance (RVR) in dog was determined; Not statistically significant; format: functional, Canis lupus familiaris; procedure, shortened: as §1

NCCc1ccc(O)c(O)c1 [DOPAMINE]
EC50 [1]: 3500 nM | ED15 [2]: 0.0027 mg/kg

Cl.Oc1cc2c(cc1O)[C@@H](c1ccccc1)CNCC2
EC50 [1]: 32 nM | RVR [3]: 18 | ED15 [2]: 0.025 mg/kg | Max response [4]: 66% | RD500 [5]: 0.5 mg/kg

Cl.Oc1cc2c(cc1O)[C@H](c1ccccc1)CNCC2
Max response [6]: 27% | ED15 [2]: > 0.55 mg/kg | RD500 [5]: > 2 mg/kg | Activity [7]: 9% | RVR [8]: 9

Cl.Oc1cc2c(cc1O)C(c1ccccc1)CNCC2 (racemic)
EC50 [1]: 71 nM | RVR [3]: 19 | ED15 [2]: 0.031 mg/kg | Max response [4]: 68% | RD500 [5]: 0.7 mg/kg
